ChEMBL document CHEMBL1671684, “In vitro resistance profile of the hepatitis C virus NS3/4A protease inhibitor TMC435” (Antimicrob Agents Chemother, 2010)

Tested on: Hepatitis C virus
Experiment: Antiviral activity against Hepatitis C virus subtype 1b expressing WT NS3 infected in HuH7 cells after 48 hrs by luciferase reporter assay
Assay type: functional, organism-based, Hepacivirus hominis
Conditions: genotype 1b, Huh-7, 48 h
Method in brief: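 Huh7-lunet cells were electroporated with 10 μg wild-type genotype 1b subgenomic replicon RNA (clone ET; luciferase reporter; E1202G, T1280I, K1846T). They were seeded at 4,000 cells/well over a nine-point compound dilution series. After 48 h at 37°C, 5% CO2, luciferase reagent was added 1:1, followed by 10–20 min in the dark and a luminescence read. EC50 is the median of individual-experiment EC50s.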

SMILES | EC50
COc1ccc2c(O[C@@H]3C[C@H]4C(=O)N[C@]5(C(=O)O)C[C@H]5/C=C\CCCCC[C@H](NC(=O)OC5CCCC5)C(=O)N4C3)cc(-c3csc(NC(C)C)n3)nc2c1 [CILUPREVIR] | 0.8 nM

Tested on: Hepatitis C virus
Experiment: Antiviral activity against Hepatitis C virus subtype 1b expressing NS3 V36M mutant infected in HuH7 cells after 48 hrs by luciferase reporter assay
Assay type: functional, organism-based, Hepacivirus hominis
Conditions: genotype 1b, Huh-7, 48 h
Method in brief: (§1)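 Genotype 1b con1 subgenomic bicistronic replicon (clone ET) with luciferase reporter and adaptive mutations E1202G, T1280I, K1846T, carrying site-directed NS3 single or double mutations. 10 μg wild-type or mutant replicon RNA electroporated into Huh7-lunet cells, seeded 4,000 cells/well over a nine-point inhibitor dilution series, 48 h at 37°C, 5% CO2, then luminescence read. EC50 taken as median of individual experiments; fold change relative to parental replicon EC50.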

SMILES | EC50
COc1ccc2c(O[C@@H]3C[C@H]4C(=O)N[C@]5(C(=O)O)C[C@H]5/C=C\CCCCC[C@H](NC(=O)OC5CCCC5)C(=O)N4C3)cc(-c3csc(NC(C)C)n3)nc2c1 [CILUPREVIR] | 2.4 nM

Tested on: Hepatitis C virus
Experiment: Antiviral activity against Hepatitis C virus subtype 1b expressing NS3 V36A mutant infected in HuH7 cells after 48 hrs by luciferase reporter assay
Assay type: functional, organism-based, Hepacivirus hominis
Conditions: genotype 1b, Huh-7, 48 h
Method in brief: as §1

SMILES | EC50
COc1ccc2c(O[C@@H]3C[C@H]4C(=O)N[C@]5(C(=O)O)C[C@H]5/C=C\CCCCC[C@H](NC(=O)OC5CCCC5)C(=O)N4C3)cc(-c3csc(NC(C)C)n3)nc2c1 [CILUPREVIR] | 1 nM

Tested on: Hepatitis C virus
Experiment: Antiviral activity against Hepatitis C virus subtype 1b expressing NS3 F43I mutant infected in HuH7 cells after 48 hrs by luciferase reporter assay
Assay type: functional, organism-based, Hepacivirus hominis
Conditions: genotype 1b, Huh-7, 48 h
Method in brief: as §1

SMILES | EC50
COc1ccc2c(O[C@@H]3C[C@H]4C(=O)N[C@]5(C(=O)O)C[C@H]5/C=C\CCCCC[C@H](NC(=O)OC5CCCC5)C(=O)N4C3)cc(-c3csc(NC(C)C)n3)nc2c1 [CILUPREVIR] | 0.4 nM

Tested on: Hepatitis C virus
Experiment: Antiviral activity against Hepatitis C virus subtype 1b expressing NS3 F43V mutant infected in HuH7 cells after 48 hrs by luciferase reporter assay
Assay type: functional, organism-based, Hepacivirus hominis
Conditions: genotype 1b, Huh-7, 48 h
Method in brief: as §1

SMILES | EC50
COc1ccc2c(O[C@@H]3C[C@H]4C(=O)N[C@]5(C(=O)O)C[C@H]5/C=C\CCCCC[C@H](NC(=O)OC5CCCC5)C(=O)N4C3)cc(-c3csc(NC(C)C)n3)nc2c1 [CILUPREVIR] | 0.4 nM

Tested on: Hepatitis C virus
Experiment: Antiviral activity against Hepatitis C virus subtype 1b expressing NS3 Q80K mutant infected in HuH7 cells after 48 hrs by luciferase reporter assay
Assay type: functional, organism-based, Hepacivirus hominis
Conditions: genotype 1b, Huh-7, 48 h
Method in brief: as §1

SMILES | EC50
COc1ccc2c(O[C@@H]3C[C@H]4C(=O)N[C@]5(C(=O)O)C[C@H]5/C=C\CCCCC[C@H](NC(=O)OC5CCCC5)C(=O)N4C3)cc(-c3csc(NC(C)C)n3)nc2c1 [CILUPREVIR] | 1 nM

Tested on: Hepatitis C virus
Experiment: Antiviral activity against Hepatitis C virus subtype 1b expressing NS3 R109K mutant infected in HuH7 cells after 48 hrs by luciferase reporter assay
Assay type: functional, organism-based, Hepacivirus hominis
Conditions: genotype 1b, Huh-7, 48 h
Method in brief: as §1

SMILES | EC50
COc1ccc2c(O[C@@H]3C[C@H]4C(=O)N[C@]5(C(=O)O)C[C@H]5/C=C\CCCCC[C@H](NC(=O)OC5CCCC5)C(=O)N4C3)cc(-c3csc(NC(C)C)n3)nc2c1 [CILUPREVIR] | 1.4 nM

Tested on: Hepatitis C virus
Experiment: Antiviral activity against Hepatitis C virus subtype 1b expressing NS3 R155M mutant infected in HuH7 cells after 48 hrs by luciferase reporter assay
Assay type: functional, organism-based, Hepacivirus hominis
Conditions: genotype 1b, Huh-7, 48 h
Method in brief: as §1

SMILES | EC50
COc1ccc2c(O[C@@H]3C[C@H]4C(=O)N[C@]5(C(=O)O)C[C@H]5/C=C\CCCCC[C@H](NC(=O)OC5CCCC5)C(=O)N4C3)cc(-c3csc(NC(C)C)n3)nc2c1 [CILUPREVIR] | 84 nM

Tested on: Hepatitis C virus
Experiment: Antiviral activity against Hepatitis C virus subtype 1b expressing NS3 R155K mutant infected in HuH7 cells after 48 hrs by luciferase reporter assay
Assay type: functional, organism-based, Hepacivirus hominis
Conditions: genotype 1b, Huh-7, 48 h
Method in brief: as §1

SMILES | EC50
COc1ccc2c(O[C@@H]3C[C@H]4C(=O)N[C@]5(C(=O)O)C[C@H]5/C=C\CCCCC[C@H](NC(=O)OC5CCCC5)C(=O)N4C3)cc(-c3csc(NC(C)C)n3)nc2c1 [CILUPREVIR] | 489 nM

Tested on: Hepatitis C virus
Experiment: Antiviral activity against Hepatitis C virus subtype 1b expressing NS3 A156S mutant infected in HuH7 cells after 48 hrs by luciferase reporter assay
Assay type: functional, organism-based, Hepacivirus hominis
Conditions: genotype 1b, Huh-7, 48 h
Method in brief: as §1

SMILES | EC50
COc1ccc2c(O[C@@H]3C[C@H]4C(=O)N[C@]5(C(=O)O)C[C@H]5/C=C\CCCCC[C@H](NC(=O)OC5CCCC5)C(=O)N4C3)cc(-c3csc(NC(C)C)n3)nc2c1 [CILUPREVIR] | 1.7 nM

Tested on: Hepatitis C virus
Experiment: Antiviral activity against Hepatitis C virus subtype 1b expressing NS3 A156G mutant infected in HuH7 cells after 48 hrs by luciferase reporter assay
Assay type: functional, organism-based, Hepacivirus hominis
Conditions: genotype 1b, Huh-7, 48 h
Method in brief: as §1

SMILES | EC50
COc1ccc2c(O[C@@H]3C[C@H]4C(=O)N[C@]5(C(=O)O)C[C@H]5/C=C\CCCCC[C@H](NC(=O)OC5CCCC5)C(=O)N4C3)cc(-c3csc(NC(C)C)n3)nc2c1 [CILUPREVIR] | 22 nM

Tested on: Hepatitis C virus
Experiment: Antiviral activity against Hepatitis C virus subtype 1b expressing NS3 A156T mutant infected in HuH7 cells after 48 hrs by luciferase reporter assay
Assay type: functional, organism-based, Hepacivirus hominis
Conditions: genotype 1b, Huh-7, 48 h
Method in brief: as §1

SMILES | EC50
COc1ccc2c(O[C@@H]3C[C@H]4C(=O)N[C@]5(C(=O)O)C[C@H]5/C=C\CCCCC[C@H](NC(=O)OC5CCCC5)C(=O)N4C3)cc(-c3csc(NC(C)C)n3)nc2c1 [CILUPREVIR] | 1070 nM

Tested on: Hepatitis C virus
Experiment: Antiviral activity against Hepatitis C virus subtype 1b expressing NS3 D168G mutant infected in HuH7 cells after 48 hrs by luciferase reporter assay
Assay type: functional, organism-based, Hepacivirus hominis
Conditions: genotype 1b, Huh-7, 48 h
Method in brief: as §1

SMILES | EC50
COc1ccc2c(O[C@@H]3C[C@H]4C(=O)N[C@]5(C(=O)O)C[C@H]5/C=C\CCCCC[C@H](NC(=O)OC5CCCC5)C(=O)N4C3)cc(-c3csc(NC(C)C)n3)nc2c1 [CILUPREVIR] | 35 nM

Tested on: Hepatitis C virus
Experiment: Antiviral activity against Hepatitis C virus subtype 1b expressing NS3 D168T mutant infected in HuH7 cells after 48 hrs by luciferase reporter assay
Assay type: functional, organism-based, Hepacivirus hominis
Conditions: genotype 1b, Huh-7, 48 h
Method in brief: as §1

SMILES | EC50
COc1ccc2c(O[C@@H]3C[C@H]4C(=O)N[C@]5(C(=O)O)C[C@H]5/C=C\CCCCC[C@H](NC(=O)OC5CCCC5)C(=O)N4C3)cc(-c3csc(NC(C)C)n3)nc2c1 [CILUPREVIR] | 520 nM

Tested on: Hepatitis C virus
Experiment: Antiviral activity against Hepatitis C virus subtype 1b expressing NS3 D168V mutant infected in HuH7 cells after 48 hrs by luciferase reporter assay
Assay type: functional, organism-based, Hepacivirus hominis
Conditions: genotype 1b, Huh-7, 48 h
Method in brief: as §1

SMILES | EC50
COc1ccc2c(O[C@@H]3C[C@H]4C(=O)N[C@]5(C(=O)O)C[C@H]5/C=C\CCCCC[C@H](NC(=O)OC5CCCC5)C(=O)N4C3)cc(-c3csc(NC(C)C)n3)nc2c1 [CILUPREVIR] | 1810 nM
